Laboratory results taken from ChEMBL document CHEMBL2417367 (Bioorg Med Chem, 2013).
pIC50: −log10 of the molar value.

Columns and labels:
[1] = target: Epidermal growth factor receptor (Homo sapiens, UniProt P00533); experiment: Inhibition of EGFR (unknown origin) using poly(Glu,Tyr) as substrate after 30 mins by HTRF assay
Summary of the method: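 HTRF kinase assay with purified kinase protein on precoated poly(Glu,Tyr) 4:1 substrate (20 µg/mL). Buffer was 50 mM HEPES pH 7.0 with DTT, MgCl2, MnCl2 and 0.1% NaN3, plus ATP added from a 10 mM solution. Compounds were in 1% DMSO. Reaction ran 30 min at 25 °C and was stopped with Streptavidin-XL665 and TK antibody-cryptate. Read at 320/615 nm; % inhibition from max/min controls, IC50 from inhibition curves.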

[2] = target: T1, Receptor-type tyrosine-protein kinase FLT3 (Homo sapiens, UniProt P36888); experiment: Inhibition of FLT-3 (unknown origin) using poly(Glu,Tyr) as substrate after 30 mins by HTRF assay
T1 sequence (P36888 whole entry): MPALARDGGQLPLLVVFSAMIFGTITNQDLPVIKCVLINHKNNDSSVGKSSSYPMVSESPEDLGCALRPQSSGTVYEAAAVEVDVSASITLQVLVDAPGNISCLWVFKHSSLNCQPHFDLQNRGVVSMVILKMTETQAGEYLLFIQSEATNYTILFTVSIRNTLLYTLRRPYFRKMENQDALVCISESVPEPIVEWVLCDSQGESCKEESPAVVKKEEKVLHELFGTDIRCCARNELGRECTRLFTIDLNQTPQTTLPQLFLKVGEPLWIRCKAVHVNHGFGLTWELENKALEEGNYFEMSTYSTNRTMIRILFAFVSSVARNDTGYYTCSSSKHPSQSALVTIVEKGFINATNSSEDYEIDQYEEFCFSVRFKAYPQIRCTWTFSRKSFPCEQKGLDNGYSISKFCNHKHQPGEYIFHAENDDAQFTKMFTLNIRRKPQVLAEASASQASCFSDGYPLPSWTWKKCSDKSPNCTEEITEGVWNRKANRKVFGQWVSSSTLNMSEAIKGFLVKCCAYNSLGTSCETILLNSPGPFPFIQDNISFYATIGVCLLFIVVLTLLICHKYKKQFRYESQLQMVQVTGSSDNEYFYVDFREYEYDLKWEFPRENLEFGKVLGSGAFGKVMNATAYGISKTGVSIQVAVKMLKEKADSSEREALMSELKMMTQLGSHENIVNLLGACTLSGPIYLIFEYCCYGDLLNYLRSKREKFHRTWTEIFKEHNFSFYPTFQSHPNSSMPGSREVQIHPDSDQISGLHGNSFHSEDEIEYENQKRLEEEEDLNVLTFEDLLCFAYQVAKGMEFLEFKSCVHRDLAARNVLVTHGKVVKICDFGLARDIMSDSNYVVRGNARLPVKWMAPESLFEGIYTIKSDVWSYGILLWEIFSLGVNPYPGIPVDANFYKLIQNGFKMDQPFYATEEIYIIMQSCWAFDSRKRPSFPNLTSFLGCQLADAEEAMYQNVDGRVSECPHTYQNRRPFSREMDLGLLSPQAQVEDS
Summary of the method: (§1)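 HTRF kinase assay on plates precoated with poly(Glu,Tyr) 4:1 (20 µg/mL). ATP was added as a 10 mM solution in 50 mM HEPES pH 7.0 buffer with DTT, MgCl2, MnCl2 and 0.1% NaN3. Compounds were in 1% DMSO, and purified kinase started the reaction (30 min, 25 °C). Streptavidin-XL665/TK antibody cryptate stopped it, read at 320/615 nm. Inhibition was scaled to enzyme and no-enzyme controls; IC50 from curves.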

[3] = target: Mast/stem cell growth factor receptor Kit (Homo sapiens, UniProt P10721); experiment: Inhibition of c-KIT (unknown origin) using poly(Glu,Tyr) as substrate after 30 mins by HTRF assay; summary of the method: as §1
Sequence of Mast/stem cell growth factor receptor Kit (P10721 whole entry): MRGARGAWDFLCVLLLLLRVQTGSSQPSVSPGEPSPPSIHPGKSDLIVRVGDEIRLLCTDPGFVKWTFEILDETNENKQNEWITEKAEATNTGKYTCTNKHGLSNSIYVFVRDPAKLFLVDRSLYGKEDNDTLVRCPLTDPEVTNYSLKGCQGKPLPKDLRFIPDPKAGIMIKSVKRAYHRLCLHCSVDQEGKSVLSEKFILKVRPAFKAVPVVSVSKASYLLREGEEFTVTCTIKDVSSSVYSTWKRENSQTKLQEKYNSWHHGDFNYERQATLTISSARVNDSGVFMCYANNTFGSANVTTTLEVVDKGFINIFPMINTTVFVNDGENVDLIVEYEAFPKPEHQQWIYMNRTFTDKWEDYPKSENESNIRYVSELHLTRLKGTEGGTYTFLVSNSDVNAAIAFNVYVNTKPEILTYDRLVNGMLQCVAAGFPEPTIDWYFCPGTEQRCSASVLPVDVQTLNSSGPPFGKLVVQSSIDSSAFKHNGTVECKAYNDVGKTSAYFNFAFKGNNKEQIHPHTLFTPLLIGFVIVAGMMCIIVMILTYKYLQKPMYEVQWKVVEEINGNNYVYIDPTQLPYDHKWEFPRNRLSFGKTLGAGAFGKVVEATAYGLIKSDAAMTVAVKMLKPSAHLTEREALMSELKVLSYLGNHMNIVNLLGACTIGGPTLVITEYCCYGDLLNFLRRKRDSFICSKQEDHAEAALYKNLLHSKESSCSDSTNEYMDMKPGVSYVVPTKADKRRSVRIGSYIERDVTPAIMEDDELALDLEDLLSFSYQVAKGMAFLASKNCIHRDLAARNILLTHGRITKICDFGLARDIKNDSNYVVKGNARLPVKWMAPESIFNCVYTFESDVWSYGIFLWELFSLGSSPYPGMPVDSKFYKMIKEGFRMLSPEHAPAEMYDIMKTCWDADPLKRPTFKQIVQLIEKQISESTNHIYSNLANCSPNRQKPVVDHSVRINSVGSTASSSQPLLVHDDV

[4] = target: Platelet-derived growth factor receptor alpha (Homo sapiens, UniProt P16234); experiment: Inhibition of PDGFRalpha (unknown origin) using poly(Glu,Tyr) as substrate after 30 mins by HTRF assay; summary of the method: as §1
Sequence of Platelet-derived growth factor receptor alpha (P16234 whole entry): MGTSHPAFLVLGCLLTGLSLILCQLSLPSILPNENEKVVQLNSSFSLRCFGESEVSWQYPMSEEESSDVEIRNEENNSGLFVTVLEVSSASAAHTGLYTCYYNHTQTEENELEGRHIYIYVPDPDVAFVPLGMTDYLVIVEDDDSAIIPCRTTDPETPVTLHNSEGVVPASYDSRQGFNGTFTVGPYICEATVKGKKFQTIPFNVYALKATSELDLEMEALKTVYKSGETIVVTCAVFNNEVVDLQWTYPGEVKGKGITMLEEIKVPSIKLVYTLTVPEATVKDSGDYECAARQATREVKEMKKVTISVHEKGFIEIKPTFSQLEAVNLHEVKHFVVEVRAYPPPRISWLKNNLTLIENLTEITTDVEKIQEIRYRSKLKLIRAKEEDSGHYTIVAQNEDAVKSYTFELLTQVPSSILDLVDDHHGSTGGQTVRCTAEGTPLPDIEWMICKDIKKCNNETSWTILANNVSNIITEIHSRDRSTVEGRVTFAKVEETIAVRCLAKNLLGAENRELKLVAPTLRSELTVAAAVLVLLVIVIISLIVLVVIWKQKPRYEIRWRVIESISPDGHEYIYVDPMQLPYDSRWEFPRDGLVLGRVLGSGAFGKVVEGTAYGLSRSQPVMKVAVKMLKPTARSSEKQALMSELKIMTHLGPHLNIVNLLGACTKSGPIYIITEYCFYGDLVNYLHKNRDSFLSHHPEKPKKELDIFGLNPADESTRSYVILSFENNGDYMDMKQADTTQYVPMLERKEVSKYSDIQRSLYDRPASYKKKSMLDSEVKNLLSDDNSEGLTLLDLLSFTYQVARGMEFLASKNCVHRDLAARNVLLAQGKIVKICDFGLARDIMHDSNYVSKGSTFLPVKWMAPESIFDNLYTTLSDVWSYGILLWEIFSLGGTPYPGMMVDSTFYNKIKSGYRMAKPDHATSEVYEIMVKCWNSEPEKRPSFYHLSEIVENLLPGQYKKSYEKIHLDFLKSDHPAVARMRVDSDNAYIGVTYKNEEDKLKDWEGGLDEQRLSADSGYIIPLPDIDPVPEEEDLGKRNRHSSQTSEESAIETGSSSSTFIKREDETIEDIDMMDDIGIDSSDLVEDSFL

[5] = target: Vascular endothelial growth factor receptor 2 (Homo sapiens, UniProt P35968); experiment: Inhibition of KDR (unknown origin) using poly(Glu,Tyr) as substrate after 30 mins by HTRF assay; summary of the method: as §1
Sequence of Vascular endothelial growth factor receptor 2 (P35968 whole entry): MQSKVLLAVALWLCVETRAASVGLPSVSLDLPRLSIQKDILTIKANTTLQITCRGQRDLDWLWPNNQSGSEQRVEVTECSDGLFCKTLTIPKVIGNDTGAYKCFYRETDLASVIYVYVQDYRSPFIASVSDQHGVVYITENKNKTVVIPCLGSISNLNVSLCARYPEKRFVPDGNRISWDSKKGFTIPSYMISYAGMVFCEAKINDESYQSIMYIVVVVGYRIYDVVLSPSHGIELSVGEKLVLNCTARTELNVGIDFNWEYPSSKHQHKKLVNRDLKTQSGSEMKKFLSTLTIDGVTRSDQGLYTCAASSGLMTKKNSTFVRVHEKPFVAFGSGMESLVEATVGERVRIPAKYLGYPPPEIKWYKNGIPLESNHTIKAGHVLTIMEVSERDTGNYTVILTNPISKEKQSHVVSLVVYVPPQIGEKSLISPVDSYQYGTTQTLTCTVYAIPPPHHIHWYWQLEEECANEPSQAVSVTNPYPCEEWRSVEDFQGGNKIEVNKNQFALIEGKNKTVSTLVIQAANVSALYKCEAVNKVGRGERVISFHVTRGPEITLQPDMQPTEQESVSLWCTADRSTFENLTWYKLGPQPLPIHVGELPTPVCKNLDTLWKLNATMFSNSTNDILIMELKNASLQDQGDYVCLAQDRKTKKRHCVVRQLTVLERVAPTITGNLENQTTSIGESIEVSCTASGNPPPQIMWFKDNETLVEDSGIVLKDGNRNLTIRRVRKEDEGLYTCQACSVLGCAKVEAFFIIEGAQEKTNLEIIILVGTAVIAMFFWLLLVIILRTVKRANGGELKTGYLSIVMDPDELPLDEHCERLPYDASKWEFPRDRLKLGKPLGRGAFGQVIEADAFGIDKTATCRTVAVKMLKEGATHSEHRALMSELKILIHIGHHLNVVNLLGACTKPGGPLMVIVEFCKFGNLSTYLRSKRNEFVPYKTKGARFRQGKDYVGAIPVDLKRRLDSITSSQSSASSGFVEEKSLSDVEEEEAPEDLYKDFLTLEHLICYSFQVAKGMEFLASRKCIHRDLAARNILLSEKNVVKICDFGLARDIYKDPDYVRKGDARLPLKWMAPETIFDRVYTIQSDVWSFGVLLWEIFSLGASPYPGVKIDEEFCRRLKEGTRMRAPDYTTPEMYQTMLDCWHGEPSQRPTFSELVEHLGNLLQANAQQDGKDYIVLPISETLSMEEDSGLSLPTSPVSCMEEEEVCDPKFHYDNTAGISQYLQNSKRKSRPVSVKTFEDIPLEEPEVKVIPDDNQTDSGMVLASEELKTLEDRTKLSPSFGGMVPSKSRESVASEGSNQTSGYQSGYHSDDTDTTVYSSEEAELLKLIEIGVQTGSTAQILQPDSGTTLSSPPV

[6] = target: Macrophage-stimulating protein receptor (Homo sapiens, UniProt Q04912); experiment: Inhibition of RON (unknown origin) using poly(Glu,Tyr) as substrate after 30 mins by HTRF assay; summary of the method: as §1
Sequence of Macrophage-stimulating protein receptor (Q04912 25-304 limits assumed): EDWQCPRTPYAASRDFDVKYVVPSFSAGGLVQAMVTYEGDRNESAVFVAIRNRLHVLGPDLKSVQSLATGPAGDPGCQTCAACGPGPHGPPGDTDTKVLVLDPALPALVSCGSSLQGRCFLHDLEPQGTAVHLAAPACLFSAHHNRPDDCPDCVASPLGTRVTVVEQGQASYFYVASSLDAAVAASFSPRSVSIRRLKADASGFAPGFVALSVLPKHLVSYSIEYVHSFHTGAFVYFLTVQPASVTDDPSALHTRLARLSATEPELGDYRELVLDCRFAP
Sequence of Macrophage-stimulating protein receptor (Q04912 310-1400 limits assumed): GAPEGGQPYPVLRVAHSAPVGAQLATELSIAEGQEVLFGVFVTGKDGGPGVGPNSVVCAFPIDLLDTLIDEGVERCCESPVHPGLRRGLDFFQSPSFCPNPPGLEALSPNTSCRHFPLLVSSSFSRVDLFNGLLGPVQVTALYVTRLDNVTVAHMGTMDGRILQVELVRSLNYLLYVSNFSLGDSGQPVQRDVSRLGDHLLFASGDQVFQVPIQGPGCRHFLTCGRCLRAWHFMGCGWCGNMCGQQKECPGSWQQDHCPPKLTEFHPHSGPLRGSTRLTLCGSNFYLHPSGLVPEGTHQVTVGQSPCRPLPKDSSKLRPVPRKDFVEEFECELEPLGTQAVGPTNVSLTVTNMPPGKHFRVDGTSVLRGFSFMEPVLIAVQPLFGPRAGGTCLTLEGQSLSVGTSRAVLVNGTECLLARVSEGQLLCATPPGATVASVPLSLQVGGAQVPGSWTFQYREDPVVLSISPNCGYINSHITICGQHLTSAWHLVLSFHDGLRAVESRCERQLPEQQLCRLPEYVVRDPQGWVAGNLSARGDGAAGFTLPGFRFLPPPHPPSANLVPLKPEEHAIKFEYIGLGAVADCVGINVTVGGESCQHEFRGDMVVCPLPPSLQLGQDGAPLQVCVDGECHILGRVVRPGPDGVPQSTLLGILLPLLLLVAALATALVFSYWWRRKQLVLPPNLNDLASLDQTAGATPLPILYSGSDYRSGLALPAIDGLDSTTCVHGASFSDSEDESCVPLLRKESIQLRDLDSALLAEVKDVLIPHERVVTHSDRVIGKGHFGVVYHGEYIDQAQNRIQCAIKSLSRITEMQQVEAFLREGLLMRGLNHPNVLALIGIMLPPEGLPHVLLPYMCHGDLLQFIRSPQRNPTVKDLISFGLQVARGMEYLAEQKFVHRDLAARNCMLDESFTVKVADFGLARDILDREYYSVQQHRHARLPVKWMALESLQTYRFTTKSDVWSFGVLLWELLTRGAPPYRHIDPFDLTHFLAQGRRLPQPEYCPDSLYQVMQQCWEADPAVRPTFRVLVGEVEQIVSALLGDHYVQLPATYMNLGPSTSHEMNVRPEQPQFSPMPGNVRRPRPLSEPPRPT

MDA-MB-231 = experiment: Cytotoxicity against human MDA-MB-231 cells after 72 hrs by MTT assay; format: functional, cell-based; details: MDA-MB-231, 72 h
Summary of the method: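 Cells were grown in MEM with 10% FBS. About 4×10^3 cells per well were seeded and incubated 24 h at 37 °C in 5% CO2. Compounds were then added at set final concentrations for 72 h. MTT (final 5 µg/mL) was added for 4 h at 37 °C, and formazan was dissolved in DMSO and read at 492 nm against a 630 nm reference. Each line was tested three times; IC50 is mean ± SD.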

A549 = experiment: Cytotoxicity against human A549 cells after 72 hrs by MTT assay; format: functional, cell-based; details: A549, 72 h
SMMC-7721 = experiment: cells; details: Homo sapiens, SMMC-7721, 72 h
NCI-H460 = experiment: cells; details: Homo sapiens, NCI-H460, 72 h
cells = details: Homo sapiens, U-87 MG, 72 h
HT-29 = experiment: cells; details: Homo sapiens, HT-29, 72 h
MKN-45 = experiment: cells; details: Homo sapiens, MKN-45, 72 h

pIC50 [1]: < 4.00
pIC50 [2]: 6.42
pIC50 [3]: 6.64
pIC50 [4]: 6.41
pIC50 [5]: 6.16
pIC50 [6]: 7.73
pIC50 (SMMC-7721): 6.54
pIC50 (NCI-H460): 7.24
pIC50 (cells): 8.01
pIC50 (HT-29): 7.10
pIC50 (MKN-45): 6.29
Structure (SMILES): COc1cc2c(Oc3ccc(NC(=O)N/N=C/c4ccc(F)cc4F)cc3F)ccnc2cc1OCCCN1CCC(C)CC1
pIC50 (MDA-MB-231): 5.96
pIC50 (A549): 7.10
